Measurements published in publication PMC10370593 (Chemical Science, 2023).
“Also recorded” adds a separate entry of the source.

Tests used:
Erk1 gene = assay: Gene silencing by real-time PCR; assay type: cell-based, human; conditions: mean ± SEM of three
Notch1 gene = assay: Gene silencing by real-time PCR; assay type: cell-based, human; conditions: 72 h, MDA-MB-231, MR50 (1.25 μM lipopeptide, 25 nM Notch1 siRNA), RT-PCR, mean ± SEM of three
Erk2 gene = assay: Gene silencing by real-time PCR; assay type: cell-based, human; conditions: 72 h, MDA-MB-231, MR50, RT-PCR, mean ± SEM of three
MDA-MB-231 cells [1] = assay: Cellular uptake by flow cytometry; assay type: cell-based, human; conditions: DY-547 labelled siRNA, MR 50, 1 h incubation
Outline: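 MDA-MB-231 cells were incubated 1 h with complexes of FAM-labelled lipopeptide (1.25 μM) and DY-547-labelled siRNA (25 nM), MR 50. Complexes were pre-formed by mixing and resting 30 min at room temperature. Uptake was read by flow cytometry in the FITC and PE channels, with single-label complexes used for compensation. Samples were run in duplicate; values are mean ± SEM of two replicates.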

MDA-MB-231 cells [2] = assay: Uptake studies by ApoTome microscopy; assay type: cell-based, human; conditions: MR 50, 6 h incubation at 37 °C
trypsin = assay: Protease stability of lipopeptides; assay type: in vitro ADME; conditions: 0.1 μg trypsin, protocol of ref. 14
HUVEC = assay: Cellular uptake by flow cytometry; assay type: cell-based, human; conditions: DY-547 labelled siRNA, MR 50, 1 h incubation, hard to transfect primary cells, two replicates
Notch1 protein = assay: Immunostaining of Notch1 protein; assay type: cell-based, human; conditions: MDA-MB-231, 72 h, MR50, TRITC signal versus untreated vehicle
Outline: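 MDA-MB-231 cells were seeded at 14000 per well on etched coverslips and left overnight. They were then transfected with unlabelled lipopeptide (1.25 μM) complexed to Notch1-silencing siRNA (25 nM), MR 50, for 72 h. Untreated cells served as vehicle. Notch1 was detected by immunofluorescence.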

CD24 gene = assay: Relative gene expression in Notch1 silenced MDA-MB-231 by real-time PCR; assay type: cell-based, human; conditions: MDA-MB-231, 72 h, RT-PCR; AB36_siRNA MR 50, metformin 200 μM; mean of n = 3
MDA-MB-231 cells [3] = assay: MTT cytotoxicity for IC50 and combination index; assay type: cell-based; conditions: Homo sapiens, MDA-MB-231, 72 h
Outline: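 MTT viability assay in MDA-MB-231 cells at 72 h. The IC50 of the test compound came from a dose range analysed in CompuSyn. For the combination, five test compound doses (200–450 μM) were paired with a fixed dose of lipopeptide–Notch1 siRNA complex. Combination index was derived by the Chou–Talalay method. Data are mean ± SEM, n = 3.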

MMP-2 gene = assay: Relative gene expression in Notch1 silenced MDA-MB-231 by real-time PCR; assay type: cell-based, human; conditions: MDA-MB-231, 72 h, RT-PCR; AB36_siRNA MR 50, metformin 200 μM; mean of n = 3
CD44 gene = assay: as above; assay type: cell-based, human; conditions: MDA-MB-231, 72 h, RT-PCR; AB36_siRNA MR 50, metformin 200 μM; mean of n = 3
[4] = 48 h, MDA-MB-231, MR50 (1.25 μM lipopeptide, 25 nM Erk1/2 siRNA), RT-PCR

Row | Molecule | Knockdown percentage, Erk1 (Erk1 gene; [4]) [%] | Knockdown percentage, Erk1 (Erk1 gene; 72 h, MDA-MB-231, MR50, RT-PCR) [%] | Knockdown percentage, Notch1 (Notch1 gene) [%] | Knockdown percentage, Erk2 (Erk2 gene) [%] | other results
1 | c[-Arg-^DHis-Arg-^DHis-Arg-Lys{Lys(linoleyl)2}-Arg-^DHis-Arg-^DHis-Arg-Glu-]-Lys(FAM)-NH2 (head to tail) [Peptide 6, reference compound] | 31.2 ± 2.2 | 78.1 ± 2.0 | 80.9 ± 1.6 | 71.6 ± 9.4 | –
2 | FAM-γAbu-Arg-C^α-Octylgly-Arg-Sar-Arg-Gly-Arg-Lys-N^ε(1-Adamantyl)-Arg-Sar-Arg-NH2 [AB29] | 52.6 ± 10.2 | 58.8 ± 10.9 | 50.5 ± 7.7 | 59.8 ± 7.2 | siRNA internalization (ranking among designed lipopeptides) (MDA-MB-231 cells [1]): much lower efficiency; also recorded: lowest amount of siRNA
3 | FAM-^γAbu-Arg- Lys-N^ε(stearyl)-Arg-Sar-Arg-Gpn-Arg- Lys-N^ε(stearyl)-Arg-Sar-Arg-NH2 [AB32] | 51.6 ± 7.4 | 70.6 ± 2.3 | 73.1 ± 2.8 | 60.3 ± 3.2 | –
4 | FAM-γAbu-Arg- Lys-N^ε(1-Pyrenebutyryl)-Arg-Sar-Arg-Gly-Arg- Lys-N^ε(1-Pyrenebutyryl)-Arg-Sar-Arg-NH2 [AB17] | 67.9 ± 7.6 | 85.9 ± 8.8 | 82.5 ± 5.6 | 75.8 ± 5.1 | –
5 | FAM-γAbu-Arg- C^α-Octylgly -Arg-Sar-Arg-Gly-Arg- Lys-N^ε(D-alpha-Tocopherol succinyl)-Arg-Sar-Arg-NH2 [AB18] | 62.6 ± 12.5 | 89.1 ± 6.3 | 90.8 ± 3.06 | 85.9 ± 16.7 | cytosolic distribution of siRNA compared with HiPerFect (MDA-MB-231 cells [2]): higher levels of cytosolic distribution of siRNA; siRNA internalization (ranking among designed lipopeptides) (MDA-MB-231 cells [1]): highest siRNA internalization; also recorded: highest level of siRNA; siRNA internalization relative to HiPerFect_siRNA (MDA-MB-231 cells [1]; two replicates): 1.79 times
6 | PEG9-Arg- C^α-Octylgly -Arg-Sar-Arg-Gly-Arg-Lys- N^ε(D-alpha-Tocopherol succinyl)-Arg-Sar-Arg-NH2 [AB36] | – | – | – | – | time at which degradation by trypsin starts (trypsin): 1 to 3 h; time at which lipopeptide is completely degraded by trypsin (trypsin): 6 h; cellular internalization of siRNA relative to HiPerFect (HUVEC): 1.53 times; Notch1 protein expression by immunofluorescence (Notch1 protein): significantly lowered
7 | CN(C)C(=N)N=C(N)N [metformin] | – | – | – | – | relative expression of the CD24 gene (CD24 gene): did not show any changes; IC50 (MDA-MB-231 cells [3]): 374 µM; relative expression of the MMP-2 gene (MMP-2 gene): did not show any changes; relative expression of the CD44 gene (CD44 gene): did not show any changes
